Reference: ChEMBL document CHEMBL1126068, “Renin inhibitors containing C-termini derived from mercaptoheterocycles” (J Med Chem, 1992)

Assays:
Renin = target: T1, Renin (Homo sapiens, UniProt P00797); experiment: The compound was tested in vitro for inhibition of human plasma renin.; assay type: cell-free
T1 sequence (P00797 whole entry): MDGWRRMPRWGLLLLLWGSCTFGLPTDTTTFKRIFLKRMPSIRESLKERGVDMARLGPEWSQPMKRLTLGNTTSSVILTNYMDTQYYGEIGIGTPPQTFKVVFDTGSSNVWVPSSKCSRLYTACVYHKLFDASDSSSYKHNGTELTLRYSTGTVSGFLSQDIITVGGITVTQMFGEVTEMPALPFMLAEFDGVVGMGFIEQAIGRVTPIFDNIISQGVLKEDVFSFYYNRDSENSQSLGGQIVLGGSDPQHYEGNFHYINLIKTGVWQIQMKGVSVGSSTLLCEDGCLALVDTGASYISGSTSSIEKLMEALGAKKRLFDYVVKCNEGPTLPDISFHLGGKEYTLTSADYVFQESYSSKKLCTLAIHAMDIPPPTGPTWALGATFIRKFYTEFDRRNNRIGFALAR
How it was run: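 Lyophilized human plasma was reconstituted in distilled water on the assay day. Angiotensin I was measured by radioimmunoassay (commercial kit) at pH 7.4 in phosphate buffer, 37 °C, with PMSF to block angiotensinases. Inhibitors came from a 1 mM DMF stock serially diluted to 3–5 concentrations, run in duplicate and averaged. IC50 was calculated by linear regression.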

[1] = Inhibition of plasma renin determined at Peak change in mean arterial pressure at the dose of 0.35 mg/kg administered through intravenously in Rhesus monkeys.; assay type: functional; conditions: Cercopithecidae, route intravenous
How it was run: (§1)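 Conscious male and female rhesus monkeys kept on a low-sodium diet, given furosemide the evening before, and fasted 18 h before and during the study. MAP was read directly and blood drawn for PRA through chronic arterial access ports. Compound was given IV via venous catheter in 0.05% acetic acid/5% dextrose/H2O, 20 min after a vehicle control. Time courses were plotted and peak changes taken; N = 2.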

[2] = Peak change in mean arterial pressure (average) at the dose of 0.35 mg/kg administered through intravenously in Rhesus monkeys.; assay type: functional, Cercopithecidae, Artery; conditions: route intravenous; how it was run: as §1
[3] = Peak change in heart rate (average) at the dose of 0.35 mg/kg administered through intravenously in Rhesus monkeys.; assay type: functional, Cercopithecidae; conditions: route intravenous; how it was run: as §1
[4] = Inhibition of plasma renin determined at Peak change in mean arterial pressure at the dose of 0.39 mg/kg administered through intravenously in Rhesus monkeys.; assay type: functional; conditions: Cercopithecidae, route intravenous; how it was run: as §1
[5] = Peak change in heart rate (average) at the dose of 0.39 mg/kg administered through intravenously in Rhesus monkeys.; assay type: functional, Cercopithecidae; conditions: route intravenous; how it was run: as §1
[6] = Peak change in mean arterial pressure (average) at the dose of 0.39 mg/kg administered through intravenously in Rhesus monkeys.; assay type: functional, Cercopithecidae, Artery; conditions: route intravenous; how it was run: as §1
[7] = Peak change in heart rate (average) at the dose of 0.88 mg/kg administered through intravenously in Rhesus monkeys.; assay type: functional, Cercopithecidae; conditions: route intravenous; how it was run: as §1
[8] = Inhibition of plasma renin determined at Peak change in mean arterial pressure at the dose of 0.88 mg/kg administered through intravenously in Rhesus monkeys.; assay type: functional; conditions: Cercopithecidae, route intravenous; how it was run: as §1
[9] = Peak change in mean arterial pressure (average) at the dose of 0.88 mg/kg administered through intravenously in Rhesus monkeys.; assay type: functional, Cercopithecidae, Artery; conditions: route intravenous; how it was run: as §1
[10] = Peak change in heart rate (average) at the dose of 0.34 mg/kg administered through intravenously in Rhesus monkeys.; assay type: functional, Cercopithecidae; conditions: route intravenous; how it was run: as §1
[11] = Peak change in mean arterial pressure (average) at the dose of 0.34 mg/kg administered through intravenously in Rhesus monkeys.; assay type: functional, Cercopithecidae, Artery; conditions: route intravenous; how it was run: as §1
[12] = Inhibition of plasma renin determined at Peak change in mean arterial pressure at the dose of 0.34 mg/kg administered through intravenously in Rhesus monkeys.; assay type: functional; conditions: Cercopithecidae, route intravenous; how it was run: as §1
[13] = Peak change in heart rate (average) at the dose of 0.42 mg/kg administered through intravenously in Rhesus monkeys.; assay type: functional, Cercopithecidae; conditions: route intravenous; how it was run: as §1
[14] = Peak change in mean arterial pressure (average) at the dose of 0.42 mg/kg administered through intravenously in Rhesus monkeys.; assay type: functional, Cercopithecidae, Artery; conditions: route intravenous; how it was run: as §1
[15] = Inhibition of plasma renin determined at Peak change in mean arterial pressure at the dose of 0.42 mg/kg administered through intravenously in Rhesus monkeys.; assay type: functional; conditions: Cercopithecidae, route intravenous; how it was run: as §1
[16] = Peak change in heart rate (average) at the dose of 0.44 mg/kg administered through intravenously in Rhesus monkeys.; assay type: functional, Cercopithecidae; conditions: route intravenous; how it was run: as §1
[17] = Inhibition of plasma renin determined at Peak change in mean arterial pressure at the dose of 0.44 mg/kg administered through intravenously in Rhesus monkeys.; assay type: functional; conditions: Cercopithecidae, route intravenous; how it was run: as §1
[18] = Peak change in mean arterial pressure (average) at the dose of 0.44 mg/kg administered through intravenously in Rhesus monkeys.; assay type: functional, Cercopithecidae, Artery; conditions: route intravenous; how it was run: as §1
[19] = Inhibition of plasma renin determined at Peak change in mean arterial pressure at the dose of 0.40 mg/kg administered through intravenously in Rhesus monkeys.; assay type: functional; conditions: Cercopithecidae, route intravenous; how it was run: as §1
[20] = Peak change in mean arterial pressure (average) at the dose of 0.40 mg/kg administered through intravenously in Rhesus monkeys.; assay type: functional, Cercopithecidae, Artery; conditions: dose 0.4 mg/kg; route intravenous; how it was run: as §1
[21] = Peak change in heart rate (average) at the dose of 0.40 mg/kg administered through intravenously in Rhesus monkeys.; assay type: functional, Cercopithecidae; conditions: dose 0.4 mg/kg; route intravenous; how it was run: as §1
[22] = Peak change in heart rate (average) at the dose of 1.19 mg/kg administered through intravenously in Rhesus monkeys.; assay type: functional, Cercopithecidae; conditions: route intravenous; how it was run: as §1
[23] = Inhibition of plasma renin determined at Peak change in mean arterial pressure at the dose of 1.19 mg/kg administered through intravenously in Rhesus monkeys.; assay type: functional; conditions: Cercopithecidae, route intravenous; how it was run: as §1
[24] = Peak change in mean arterial pressure (average) at the dose of 1.19 mg/kg administered through intravenously in Rhesus monkeys.; assay type: functional, Cercopithecidae, Artery; conditions: route intravenous; how it was run: as §1

SMILES | IC50 (Renin) [nM] | other results
CCOC(=O)Cn1nnnc1SC[C@H](O)[C@H](CC1CCCCC1)NC(=O)[C@H](Cc1cnc[nH]1)NC(=O)[C@H](Cc1ccccc1)NC(=O)OC(C)(C)C | 207 | –
Cn1nnnc1SC[C@H](O)[C@H](CC1CCCCC1)NC(=O)[C@H](Cc1c[nH]cn1)NC(=O)[C@H](Cc1ccccc1)NC(=O)OC(C)(C)C | 32 | inhibition in vivo at 0.35 mg/kg [1]: 89%; Peak deltaMAP [2]: -9 mmHg; Peak deltaHR [3]: -5 beats min-1
CC(C)(C)OC(=O)N[C@@H](Cc1ccccc1)C(=O)N[C@@H](Cc1c[nH]cn1)C(=O)N[C@@H](CC1CCCCC1)[C@@H](O)CSc1nnnn1CCc1ccc(O)cc1 | 33 | –
CC(C)(C)OC(=O)N[C@@H](Cc1ccccc1)C(=O)N[C@@H](Cc1c[nH]cn1)C(=O)N[C@@H](CC1CCCCC1)[C@@H](O)CSc1ncc2ccccn12 | 708 | –
Cn1c(SC[C@H](O)[C@H](CC2CCCCC2)NC(=O)[C@H](Cc2c[nH]cn2)NC(=O)[C@H](Cc2ccccc2)NC(=O)OC(C)(C)C)nnc1C(F)(F)F | 39 | inhibition in vivo at 0.39 mg/kg [4]: 85%; Peak deltaHR [5]: -5 beats min-1; Peak deltaMAP [6]: -11 mmHg
CC(C)(C)OC(=O)N[C@@H](Cc1ccccc1)C(=O)N[C@@H](Cc1cnc[nH]1)C(=O)N[C@@H](CC1CCCCC1)[C@@H](O)CSc1ccccn1 | 198 | –
CC(C)(C)OC(=O)N[C@@H](Cc1ccccc1)C(=O)N[C@@H](Cc1cnc[nH]1)C(=O)N[C@@H](CC1CCCCC1)[C@@H](O)CSc1nnnn1CC(=O)NCCN1CCOCC1 | 314 | –
Cn1nc(C(F)(F)F)nc1SC[C@H](O)[C@H](CC1CCCCC1)NC(=O)[C@H](Cc1c[nH]cn1)NC(=O)[C@H](Cc1ccccc1)NC(=O)OC(C)(C)C | 392 | –
C[n+]1ccc(CCn2nnnc2SC[C@H](O)[C@H](CC2CCCCC2)NC(=O)[C@H](Cc2c[nH]cn2)NC(=O)[C@H](Cc2ccccc2)NC(=O)OC(C)(C)C)cc1 | 678 | –
Cn1cnnc1SC[C@H](O)[C@H](CC1CCCCC1)NC(=O)[C@H](Cc1c[nH]cn1)NC(=O)[C@H](Cc1ccccc1)NC(=O)OC(C)(C)C | 81 | Peak deltaHR [7]: 17 beats min-1; inhibition in vivo at 0.88 mg/kg [8]: 90%; Peak deltaMAP [9]: -9 mmHg
CC(C)(C)OC(=O)N[C@@H](Cc1ccccc1)C(=O)N[C@@H](Cc1c[nH]cn1)C(=O)N[C@@H](CC1CCCCC1)[C@@H](O)CSc1nnnn1CCc1ccncc1 | 31 | Peak deltaHR [10]: 1 beats min-1; Peak deltaMAP [11]: -22 mmHg; inhibition in vivo at 0.34 mg/kg [12]: 95%
CN(C)CCNC(=O)Cn1nnnc1SC[C@H](O)[C@H](CC1CCCCC1)NC(=O)[C@H](Cc1c[nH]cn1)NC(=O)[C@H](Cc1ccccc1)NC(=O)OC(C)(C)C | 1290 | –
CC(C)(C)OC(=O)N[C@@H](Cc1ccccc1)C(=O)N[C@@H](Cc1c[nH]cn1)C(=O)N[C@@H](CC1CCCCC1)[C@@H](O)CSc1nnnn1CCN1CCOCC1 | 39 | Peak deltaHR [13]: -8 beats min-1; Peak deltaMAP [14]: -10.5 mmHg; inhibition in vivo at 0.42 mg/kg [15]: 90%
CN1CCN(C(=O)Cn2nnnc2SC[C@H](O)[C@H](CC2CCCCC2)NC(=O)[C@H](Cc2c[nH]cn2)NC(=O)[C@H](Cc2ccccc2)NC(=O)OC(C)(C)C)CC1 | 359 | –
CC(C)(C)OC(=O)N[C@@H](Cc1ccccc1)C(=O)N[C@@H](Cc1c[nH]cn1)C(=O)N[C@@H](CC1CCCCC1)[C@@H](O)CSc1nnc(C(F)(F)F)n1CCc1ccncc1 | 41 | Peak deltaHR [16]: -1 beats min-1; inhibition in vivo at 0.44 mg/kg [17]: 93%; Peak deltaMAP [18]: -10 mmHg
CC(C)(C)OC(=O)N[C@@H](Cc1ccccc1)C(=O)N[C@@H](Cc1cnc[nH]1)C(=O)N[C@@H](CC1CCCCC1)[C@@H](O)CSc1nnnn1CC(=O)O | 396 | –
CC(C)(C)OC(=O)N[C@@H](Cc1ccccc1)C(=O)N[C@@H](Cc1c[nH]cn1)C(=O)N[C@@H](CC1CCCCC1)[C@@H](O)CSc1nnc(Nc2ccccc2)s1 | 3310 | –
Cc1ccnc(SC[C@H](O)[C@H](CC2CCCCC2)NC(=O)[C@H](Cc2cnc[nH]2)NC(=O)[C@H](Cc2ccccc2)NC(=O)OC(C)(C)C)n1 | 240 | –
CC(C)(C)OC(=O)N[C@@H](Cc1ccccc1)C(=O)N[C@@H](Cc1c[nH]cn1)C(=O)N[C@@H](CC1CCCCC1)[C@@H](O)CS(=O)(=O)c1nnnn1CCc1cc[n+]([O-])cc1 | 37 | inhibition in vivo at 0.4 mg/kg [19]: 98%; Peak deltaMAP [20]: -12 mmHg; Peak deltaHR [21]: 23 beats min-1
CC(C)(C)OC(=O)N[C@@H](Cc1ccccc1)C(=O)N[C@@H](Cc1cnc[nH]1)C(=O)N[C@@H](CC1CCCCC1)[C@@H](O)CSc1nnnn1CC(N)=O | 448 | –
CC(C)(C)OC(=O)N[C@@H](Cc1ccccc1)C(=O)N[C@@H](Cc1c[nH]cn1)C(=O)N[C@@H](CC1CCCCC1)[C@@H](O)CSC1CCCCC1 | 289 | –
CN(C)CCn1nnnc1SC[C@H](O)[C@H](CC1CCCCC1)NC(=O)[C@H](Cc1cnc[nH]1)NC(=O)[C@H](Cc1ccccc1)NC(=O)OC(C)(C)C | 145 | –
Cn1ccnc1SC[C@H](O)[C@H](CC1CCCCC1)NC(=O)[C@H](Cc1c[nH]cn1)NC(=O)[C@H](Cc1ccccc1)NC(=O)OC(C)(C)C | 124 | Peak deltaHR [22]: -3 beats min-1; inhibition in vivo at 1.19 mg/kg [23]: 75%; Peak deltaMAP [24]: -8.5 mmHg
C=CCn1c(SC[C@H](O)[C@H](CC2CCCCC2)NC(=O)[C@H](Cc2c[nH]cn2)NC(=O)[C@H](Cc2ccccc2)NC(=O)OC(C)(C)C)nnc1C(F)(F)F | 206 | –
